Test results taken from PMC4178936 (The Journal of General Physiology, 2014).
Read-outs that look alike come from different tables or passages of the source.

Tests used:
K1250A CFTR [1] = target: T1, K1250A CFTR (Homo sapiens, UniProt P13569, K1250A); assay: Macroscopic pore-block/permeation assay on locked-open K1250A CFTR currents; assay type: biochemical; conditions: for fractional current of locked-open K1250A CFTR: 210 µM NPPB, 32 mM 3NB, 20 mM 3PP
Procedure, shortened: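 K1250A channels were locked open by removing 10 mM MgATP, in inside-out oocyte patches at 25°C, −80 and 60 mV. Test compounds were applied briefly alone or pairwise (head fragment 32 mM, tail fragment 20 mM, parent 210 µM). Tail stock 50 mM was titrated with sulfuric acid (~0.45 mol/mol), so sulfate 1–20 mM was tested separately. Fractional current = quasi-steady drug current ÷ mean pre/post current. Apparent KI came from dose–response fits.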

WT CFTR [2] = target: T2, WT CFTR (Homo sapiens, UniProt P13569); assay: Steady-state macroscopic WT CFTR currents; assay type: biochemical
T2 sequence (P13569 whole entry): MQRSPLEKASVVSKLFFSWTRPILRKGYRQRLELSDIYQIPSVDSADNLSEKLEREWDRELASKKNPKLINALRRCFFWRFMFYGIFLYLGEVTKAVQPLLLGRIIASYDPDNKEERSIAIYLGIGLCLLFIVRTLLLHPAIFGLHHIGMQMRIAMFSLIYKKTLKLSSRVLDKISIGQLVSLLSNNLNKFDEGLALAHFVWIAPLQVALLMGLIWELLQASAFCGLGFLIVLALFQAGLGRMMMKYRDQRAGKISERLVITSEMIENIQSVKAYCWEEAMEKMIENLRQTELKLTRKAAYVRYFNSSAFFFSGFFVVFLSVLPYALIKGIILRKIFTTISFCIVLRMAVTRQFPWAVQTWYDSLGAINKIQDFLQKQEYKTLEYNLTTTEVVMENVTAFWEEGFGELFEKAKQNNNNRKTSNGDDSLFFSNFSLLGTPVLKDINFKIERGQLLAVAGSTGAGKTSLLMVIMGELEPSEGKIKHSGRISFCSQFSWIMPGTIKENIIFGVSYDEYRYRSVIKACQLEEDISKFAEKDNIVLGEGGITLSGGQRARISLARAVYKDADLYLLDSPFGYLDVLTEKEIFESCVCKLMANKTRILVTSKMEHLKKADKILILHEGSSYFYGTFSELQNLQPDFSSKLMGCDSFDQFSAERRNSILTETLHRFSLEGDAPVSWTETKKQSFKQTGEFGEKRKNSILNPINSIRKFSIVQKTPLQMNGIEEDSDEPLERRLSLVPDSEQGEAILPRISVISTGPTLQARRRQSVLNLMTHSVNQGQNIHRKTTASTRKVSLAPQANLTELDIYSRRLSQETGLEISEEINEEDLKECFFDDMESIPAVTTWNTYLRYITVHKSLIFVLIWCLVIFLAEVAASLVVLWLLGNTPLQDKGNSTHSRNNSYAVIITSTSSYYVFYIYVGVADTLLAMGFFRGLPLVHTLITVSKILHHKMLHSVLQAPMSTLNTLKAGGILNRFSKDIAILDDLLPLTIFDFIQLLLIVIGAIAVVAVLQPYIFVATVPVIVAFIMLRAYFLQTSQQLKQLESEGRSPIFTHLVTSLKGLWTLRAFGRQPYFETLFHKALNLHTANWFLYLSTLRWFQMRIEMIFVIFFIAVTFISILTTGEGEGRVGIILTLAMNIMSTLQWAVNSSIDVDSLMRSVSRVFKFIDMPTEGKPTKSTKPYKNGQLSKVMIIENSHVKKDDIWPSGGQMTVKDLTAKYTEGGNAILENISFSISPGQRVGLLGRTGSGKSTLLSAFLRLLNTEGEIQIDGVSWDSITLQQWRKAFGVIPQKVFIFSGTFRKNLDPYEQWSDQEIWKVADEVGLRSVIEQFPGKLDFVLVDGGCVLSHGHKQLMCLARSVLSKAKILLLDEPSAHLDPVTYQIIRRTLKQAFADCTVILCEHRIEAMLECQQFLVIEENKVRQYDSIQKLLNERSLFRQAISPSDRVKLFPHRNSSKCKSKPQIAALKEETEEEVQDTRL

WT CFTR [3] = target: T2, WT CFTR; assay: Macroscopic; assay type: biochemical
Procedure, shortened: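 Human WT CFTR from cRNA (0.1–10 ng) was expressed in Xenopus oocytes; excised inside-out patches at 25°C, NMDG-Cl solutions, bath pH 7.1. Channels were prephosphorylated with 300 nM PKA catalytic subunit and gated in 2 mM MgATP ± test compound. Current decay after sudden ATP removal was fitted to a single exponential (rate = 1/τ), normalized to same-patch control and rescaled by pooled control mean. Mean ± SEM, n ≥ 5.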

K1250A CFTR [4] = target: T1, K1250A CFTR; assay: Macroscopic nonhydrolytic closing rate of K1250A CFTR after ATP removal; assay type: biochemical
Procedure, shortened: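 Nonhydrolytic closure of K1250A CFTR was studied in inside-out oocyte patches at 25°C, with channels gating in 10 mM MgATP after PKA prephosphorylation. The rate was the inverse of a single-exponential fit to current decay after ATP removal, normalized to same-patch control. Parent-compound series was recorded at −40 mV, fragment series at −20 mV. Mean ± SEM of at least five.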

WT CFTR [5] = target: T2, WT CFTR; assay: Single-channel steady-state kinetic analysis of WT CFTR; assay type: biochemical; conditions: 20 mM 3PP, −80 mV
Procedure, shortened: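 Steady-state WT CFTR gating was recorded after PKA prephosphorylation, in 2 mM ATP at −80 mV and 25°C. Patches held one active channel for the 32 mM head fragment, or one to four for the 20 mM tail fragment. Traces were filtered at 100 Hz (control, tail) or 50 Hz (head) and idealized by half-amplitude threshold. Events were fitted by maximum likelihood to a closed-open-blocked scheme (dead times 4 and 6 ms), yielding τb and τib.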

K1250A CFTR [6] = target: T1, K1250A CFTR; assay: Steady-state versus locked-open K1250A CFTR currents; assay type: biochemical; conditions: 32 mM 3NB, 20 mM 3PP; 10 mM ATP; −20 mV
Procedure, shortened: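 K1250A CFTR was recorded at −20 mV in 10 mM ATP, 25°C. Head (32 mM) or tail (20 mM) fragment was applied for long periods to channels gating at steady state (I/Icontrol), and briefly to locked-open channels after ATP removal (i/icontrol). Po change = (I/Icontrol)/(i/icontrol).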

CFTR pore-binding site = CFTR pore-binding site (Homo sapiens, UniProt P13569, K1250A); assay: Estimated dissociation constants and free enthalpies of binding in the pore; assay type: biochemical; conditions: Kd(0) estimate for binding in the pore
CFTR pore-binding site, sequence (P13569 whole entry K1250A): as the sequence (P13569 whole entry) above, with K1250A counted along it

CFTR gating site = CFTR gating site (Homo sapiens, UniProt P13569); assay type: biochemical
CFTR gating site, sequence (P13569 whole entry): as the sequence (P13569 whole entry) above
Procedure, shortened: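 Gating-site Kd was taken as the apparent K1/2 for stimulation of WT CFTR open probability at −80 mV, from Hill fits to Po dose–response curves, with binding assumed voltage independent. ΔG°binding = kT·ln(Kd).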

E1371S CFTR [7] = target: T3, E1371S CFTR (Homo sapiens, UniProt P13569, E1371S); assay type: biochemical; conditions: 80 mM MOPS−; −120 mV
T3 sequence (P13569 whole entry E1371S): as the sequence (P13569 whole entry) above, with E1371S counted along it
Procedure, shortened: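 E1371S CFTR channels were locked open in inside-out oocyte patches at 25°C, phosphorylated by PKA or endogenously. After ATP removal, test compound was applied briefly with or without 80 mM MOPS− (MOPS solutions pH 7.2, ~50% ionized). Fractional current = quasi-steady current in drug ÷ mean of pre- and post-exposure currents. Apparent KI was taken from dose–response fits. Mean ± SEM, n ≥ 5.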

E1371S CFTR [8] = target: T3, E1371S CFTR; conditions: read-out: apparent KI for pore block; −120 mV; ref Csanády and Töröcsik, 2014; cited from earlier work
ΔF508 CFTR = conditions: in vitro, cited from earlier work

T1 sequence (P13569 whole entry K1250A, the tested form may be a part): as the sequence (P13569 whole entry) above, with K1250A counted along it

With `NCCCc1ccccc1` [3PP, 3-phenylpropylamine] the “effects on unitary currents” value (K1250A CFTR [1]; 20 mM 3PP-sulfate) was ~10%, the “fractional current of locked-open K1250A CFTR” value (K1250A CFTR [1]; 60 mV) was ~1.11 and the EC50 (K1250A CFTR [1]; K1/2 for enhancement of locked-open K1250A current, 60 mV, tentative Hill fit) was ~10 mM. The “enhancement of the rate of ion flow through locked-open K1250A channels” value (K1250A CFTR [1]; positive voltages (60 mV), high 3PP concentrations) was ~10%, the “fractional current of locked-open K1250A CFTR” value (K1250A CFTR [1]; −80 mV) was ~0.91 and the “stimulation of open probability for WT CFTR” value (WT CFTR [2]; high concentrations, −80 mV, macroscopic) was “two- to threefold”. For the same molecule, the “slowing of WT CFTR hydrolytic closing rate” value (WT CFTR [3]; 20 mM 3PP-sulfate, −80 mV) was ~2.5 fold, the “acceleration of K1250A closing rate” value (K1250A CFTR [4]; 20 mM 3PP, −20 mV) was ~20% and the “effect on unitary current amplitude” value (WT CFTR [5]) was “little affected unitary current amplitude”. For the same molecule, the “effect on mean burst duration τb” value (WT CFTR [5]; 32 mM 3NB, 2 mM ATP) was “prolonged τb”, the “effect on mean interburst duration τib” value (WT CFTR [5]; 32 mM 3NB, 2 mM ATP) was “did not affect τib” and the “stimulation of single-channel Po” value (WT CFTR [5]; 32 mM 3NB, 2 mM ATP) was “twofold”. The “effect on Po of K1250A CFTR” value (K1250A CFTR [6]) was “no change in Po”, the Kd (CFTR pore-binding site; assuming z = 0.1) was 12.6 mM and the Kd (CFTR pore-binding site; assuming z = 0.2) was 16 mM. For the same molecule, the Kd (CFTR pore-binding site; assuming z = 0.5) was 32 mM and the Kd (CFTR gating site) was 6 mM.

For `O=S(=O)(O)O` [sulfate], the “effect on locked-open channel currents” value (K1250A CFTR [1]; 60 mV) was “did not affect locked-open channel currents”, the “sulfate concentration yielding maximal pore block” value (K1250A CFTR [1]; −80 mV, anomalous dose dependence) was ~5 mM and the “effect on WT CFTR open probability / gating” value (WT CFTR [2]; 10 mM sulfate) was “little effect”. The “effect on WT CFTR closing rate” value (WT CFTR [3]; 10 mM sulfate) was “did not affect WT CFTR closing rate”.

With `O=S(=O)(O)CCCN1CCOCC1` [MOPS^−, reference compound] the “reduction of macroscopic current through locked-open E1371S channels” value (E1371S CFTR [7]) was ~90%, the “effect on WT CFTR closing rate” value (WT CFTR [3]; 80 mM MOPS−, −120 mV) was “little affected” and the “effect on K1250A closing rate” value (K1250A CFTR [4]; 80 mM MOPS−, −40 mV) was “neither affected K1250A closing rate”. The Ki (E1371S CFTR [8]) was 8.3 mM.

For `CC(C)(C)c1cc(C(C)(C)C)c(NC(=O)c2c[nH]c3ccccc3c2=O)cc1O` [VX-770], the “stimulation of ΔF508 CFTR currents” value (ΔF508 CFTR; ref Kopeikin et al., 2014) is listed as 10–20 fold and the “stimulation of ΔF508 CFTR currents” value (ΔF508 CFTR; ref Van Goor et al., 2009) is listed as ~5 fold.
